Experimental findings from article PMC3362663 (Bioorganic & medicinal chemistry letters, 2012) are described below.

Molecules are shown by their SMILES.

The target of one experiment is T1, Epac1 (Homo sapiens, UniProt O95398).
T1 sequence (O95398 1-923): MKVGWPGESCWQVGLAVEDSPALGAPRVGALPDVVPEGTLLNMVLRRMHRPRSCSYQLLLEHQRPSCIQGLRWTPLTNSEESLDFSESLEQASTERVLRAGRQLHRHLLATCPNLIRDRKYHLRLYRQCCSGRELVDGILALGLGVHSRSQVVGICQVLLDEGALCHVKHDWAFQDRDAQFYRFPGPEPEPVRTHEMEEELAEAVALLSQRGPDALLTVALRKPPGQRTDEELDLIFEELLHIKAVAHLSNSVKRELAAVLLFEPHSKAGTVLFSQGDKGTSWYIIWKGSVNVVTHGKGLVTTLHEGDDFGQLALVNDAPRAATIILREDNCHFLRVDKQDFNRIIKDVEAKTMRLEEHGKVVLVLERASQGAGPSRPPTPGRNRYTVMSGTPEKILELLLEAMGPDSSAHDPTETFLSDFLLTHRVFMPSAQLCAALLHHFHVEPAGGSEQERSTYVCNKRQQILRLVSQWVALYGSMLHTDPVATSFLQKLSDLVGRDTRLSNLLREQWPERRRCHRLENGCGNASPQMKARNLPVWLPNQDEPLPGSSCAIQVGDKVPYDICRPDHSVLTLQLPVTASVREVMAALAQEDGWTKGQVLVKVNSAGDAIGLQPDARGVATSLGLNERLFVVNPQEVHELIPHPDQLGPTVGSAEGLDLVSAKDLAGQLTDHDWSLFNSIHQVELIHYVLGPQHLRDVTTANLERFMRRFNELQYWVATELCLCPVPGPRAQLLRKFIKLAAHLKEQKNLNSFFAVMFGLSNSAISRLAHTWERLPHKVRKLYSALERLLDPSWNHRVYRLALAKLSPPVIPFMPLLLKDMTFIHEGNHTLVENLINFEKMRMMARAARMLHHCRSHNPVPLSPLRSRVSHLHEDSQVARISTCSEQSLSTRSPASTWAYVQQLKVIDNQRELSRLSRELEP
Put plainly: cAMP-mediated Epac1 GEF activity. The class given is biochemical. Particulars: for Inhibition of Epac1 GEF (Rap1-GDP exchange) activity: 25 μM compound in the presence of equal concentration (25 μM) of cAMP.

A further experiment has as its system HEK293/Epac1 cells. In words: Epac1-mediated Akt/PKB phosphorylation. It is filed as cell-based. The following applies: 10 μM, 5 min pretreatment before 10 μM 007-AM. The gist of the method:
(§1)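 HEK293 cells ectopically expressing Epac1 or Epac2 were pretreated, or not, with 10 μM test compound and then stimulated with 10 μM 007-AM. Cell lysates were analysed by Western blot with anti-phospho-Ser473 and anti-phospho-Thr308 PKB antibodies.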

For a further experiment, the system named is type II PKA holoenzyme. Put plainly: Counter-screen: type II PKA holoenzyme activity. It is filed as biochemical. The following applies: 25 μM compound, 100 μM cAMP.
A further experiment relates to type I PKA holoenzyme. In words: Counter-screen: type I PKA holoenzyme activity. The class given is biochemical. The following applies: 25 μM compound, 100 μM cAMP. (In general: A counterscreen serves to expose hits that act by an unwanted route or on another target.)
The next experiment has as its system HEK293/Epac2 cells. Put plainly: Epac2-mediated Akt/PKB phosphorylation. The class given is cell-based. The following applies: 10 μM, 5 min pretreatment before 10 μM 007-AM. The gist of the method:
as §1

The target in experiment [1] is T2, Epac2 (Mus musculus, UniProt Q9EQZ6).
T2 sequence (Q9EQZ6 1-993 isoform Q9EQZ6-3): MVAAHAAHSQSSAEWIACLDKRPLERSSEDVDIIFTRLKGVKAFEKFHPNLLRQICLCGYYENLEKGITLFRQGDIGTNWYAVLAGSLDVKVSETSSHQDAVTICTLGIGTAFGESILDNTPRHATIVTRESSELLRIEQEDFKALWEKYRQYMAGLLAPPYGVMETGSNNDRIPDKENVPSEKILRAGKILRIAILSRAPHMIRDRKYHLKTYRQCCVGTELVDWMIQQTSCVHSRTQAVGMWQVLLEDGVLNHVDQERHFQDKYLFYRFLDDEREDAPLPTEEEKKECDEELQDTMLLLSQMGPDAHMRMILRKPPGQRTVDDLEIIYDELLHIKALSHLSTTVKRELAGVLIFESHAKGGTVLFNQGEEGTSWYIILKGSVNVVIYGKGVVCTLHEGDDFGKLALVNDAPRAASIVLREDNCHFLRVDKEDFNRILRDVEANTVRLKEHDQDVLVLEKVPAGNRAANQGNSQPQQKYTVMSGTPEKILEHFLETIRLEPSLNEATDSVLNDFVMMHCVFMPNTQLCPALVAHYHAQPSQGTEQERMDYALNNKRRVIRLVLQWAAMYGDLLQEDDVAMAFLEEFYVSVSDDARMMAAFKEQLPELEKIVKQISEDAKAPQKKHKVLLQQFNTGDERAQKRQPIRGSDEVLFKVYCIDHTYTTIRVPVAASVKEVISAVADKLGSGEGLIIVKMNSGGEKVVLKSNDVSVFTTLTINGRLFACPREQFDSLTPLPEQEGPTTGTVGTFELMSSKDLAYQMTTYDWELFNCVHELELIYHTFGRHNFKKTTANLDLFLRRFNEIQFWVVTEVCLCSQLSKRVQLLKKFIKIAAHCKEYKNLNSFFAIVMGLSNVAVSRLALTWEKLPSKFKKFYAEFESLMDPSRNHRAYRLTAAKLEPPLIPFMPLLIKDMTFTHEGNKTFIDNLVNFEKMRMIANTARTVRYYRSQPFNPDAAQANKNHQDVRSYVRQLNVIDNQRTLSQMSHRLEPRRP
Put plainly: cAMP-mediated Epac2 GEF activity, purified recombinant full-length protein. The following applies: for Inhibition of Epac2 GEF activity: 25 μM compound in the presence of equal concentration (25 μM) of cAMP. The class given is biochemical.

The target of experiment [2] is T2, Epac2. Put plainly: 8-NBD-cAMP competition binding to Epac2, dose-dependent titration.
Setting [3] is: 25 μM in the presence of equal molar concentration of cAMP, unpublished data.

In the case of `Cc1ccc(C)c(CSc2nc(C3CC3)c(C#N)c(=O)[nH]2)c1` [6g, 4-Cyclopropyl-2-(2,5-dimethylbenzylsulfanyl)-6-oxo-1,6-dihydro-pyrimidine-5-carbonitrile], the “Inhibition of Epac1 GEF (Rap1-GDP exchange) activity” value at Epac1 is reported as “more Epac2-specific”. Moreover, in the experiment on HEK293/Epac1 cells, the “Block of Epac1-mediated Akt phosphorylation” value is reported as “completely blocked”. Besides, in the experiment on type II PKA holoenzyme, the “Effect on cAMP-induced type II PKA holoenzyme activation” value is given as “not to alter”. Moreover, the “Effect on cAMP-induced type I PKA holoenzyme activation” value in the experiment on type I PKA holoenzyme is given as “not to alter”. In addition, the “Block of Epac2-mediated Akt phosphorylation” value in the experiment on HEK293/Epac2 cells is “completely blocked”. Further, the “Inhibition of Epac2 GEF activity” value at Epac2 [1] is recorded as “inhibit Epac2 GEF activity to basal levels”.
As to `Cc1cc(C)c(NC(=O)CSc2nc(C3CCCCC3)c(C#N)c(=O)[nH]2)c(C)c1` [11b], the IC50 (usually the midpoint of a concentration-inhibition curve) on Epac2 [2] was more than 300 µM.
With `Cc1ccc(C)c(CSc2nc(C3CCCCC3)c(C#N)c(=O)[nH]2)c1` [compound 1], on Epac1 (setting [3]), the “Inhibition of Epac1 activity” value is “completely inhibiting”. On Epac2 [1] (setting [3]), the “Inhibition of Epac2 activity” value is listed as “completely inhibiting”.
At Epac2 [2], `Cc1ccc(C)c(CSc2nc(C3CCNCC3)c(C#N)c(=O)[nH]2)c1` [6k] showed an IC50 of more than 300 µM.
Still for that read-out and setting: for `N#Cc1c(C2CCCCC2)nc(Nc2ccccc2)[nH]c1=O` [8a] the value was more than 300 µM.
For `O=S(=O)(NCCNC/C=C/c1ccc(Br)cc1)c1cccc2cnccc12` [H89, reference compound], the “Effect on cAMP-induced type II PKA holoenzyme activation” value in the experiment on type II PKA holoenzyme is “blocked the type I or II PKA activities completely”. In addition, in the experiment with type I PKA holoenzyme, the “Effect on cAMP-induced type I PKA holoenzyme activation” value is given as “blocked the type I or II PKA activities completely”.
In the case of `N#Cc1c(C2CCCCC2)nc(SCC(=O)O)[nH]c1=O` [compound 10], the IC50 at Epac2 [2] was more than 300 µM.
On to `N#Cc1c(C2CCCCC2)nc(Nc2ccc(Cl)cc2)[nH]c1=O` [8b], for which the IC50 on Epac2 [2] was more than 300 µM.
Compound `N#Cc1c(C2CCCCC2)nc(S)[nH]c1=O` [5a] had an IC50 at Epac2 [2] of more than 300 µM. The “Relative Potency (RA)” value at Epac2 [2] (RA = IC50, cAMP/IC50, compound) is given as less than 0.16.
For `Cc1ccc(C)c(CSc2nc(C3CCCC3)c(C#N)c(=O)[nH]2)c1` [6h, 4-Cyclopentyl-2-(2,5-dimethyl-benzylsulfanyl)-6-oxo-1,6-dihydro-pyrimidine-5-carbonitrile], on Epac1, the “Inhibition of Epac1 GEF (Rap1-GDP exchange) activity” value is reported as “inhibit Epac1-mediated Rap1-GDP exchange activity”. Besides, the “Block of Epac1-mediated Akt phosphorylation” value with HEK293/Epac1 cells was “completely blocked”. Further, the “Effect on cAMP-induced type II PKA holoenzyme activation” value in the experiment with type II PKA holoenzyme is “not to alter”. In addition, the “Effect on cAMP-induced type I PKA holoenzyme activation” value in the experiment on type I PKA holoenzyme is listed as “not to alter”. In the experiment with HEK293/Epac2 cells, the “Block of Epac2-mediated Akt phosphorylation” value is “completely blocked”. Further, on Epac2 [1], the “Inhibition of Epac2 GEF activity” value is reported as “inhibit Epac2 GEF activity to basal levels”.
As to `Cc1ccc(NC(=O)CSc2nc(C3CCCCC3)c(C#N)c(=O)[nH]2)cc1` [11c], the IC50 at Epac2 [2] is more than 300 µM.
The same measure, in the same setting: as for `N#Cc1c(C2CCCCC2)nc(SCC(=O)Nc2ccccc2)[nH]c1=O` [11a], the figure is more than 300 µM.
